“Also recorded” adds a separate entry of the source.
Key:
MC1R [1] = molecular target: T1, MC1R (Mus musculus, UniProt Q01727); experiment: In vitro cell binding assay; design: species or system murine; settings: B16F10 cells
In short: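 B16F10 cells were grown in high-glucose DMEM with 10% FBS and penicillin/streptomycin at 37 °C and 5% CO2. Cells (0.5 × 10^6) were resuspended in DMEM with 25 mM HEPES, 0.2% BSA and 0.3 mM 1,10-phenanthroline. They were incubated for 90 min at 37 °C with test compound (10^−12–10^−6 M) and ~40,000 cpm 125I-(Tyr2)-NDP. Cells were washed three times with ice-cold PBS and counted. IC50 was taken as the competitor concentration giving 50% inhibition of radioligand binding.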

MC1R [2] = molecular target: T1, MC1R; settings: previous studies; ref [19]; cited from earlier work
B16F10 tumors = experiment: Small-animal PET imaging of mice bearing B16F10 tumors; assay type: in vivo, murine; settings: for PET tumor delineation / image quality: B16F10 tumors, 1 and 2 h p.i.
In short: (§1)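 Mice bearing B16F10 or A375M tumors received 110–130 μCi (4.07–4.81 MBq) 18F tracer via the tail vein. At 1 and 2 h p.i., mice under 2% isoflurane were placed prone for 5-min static small-animal PET scans, reconstructed by 2D OSEM without attenuation correction. ROIs drawn on decay-corrected coronal images were converted to %ID/g using a calibration constant, assuming 1 g/mL tissue density.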

A375M human melanoma = experiment: Biodistribution in Foxn1 nude mice bearing A375M tumors; assay type: in vivo
A375M melanoma = experiment: Small-animal PET imaging of mice bearing A375M tumors; assay type: in vivo, human
In short: as §1

B16F10 murine melanoma = experiment: Biodistribution in C57BL/6 mice bearing B16F10 tumors; assay type: in vivo
In short: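 Male C57BL/6 mice, 5–6 weeks old, were given 1 × 10^6 B16F10 cells in the right flank. At tumor diameter ~8 mm, 110–130 μCi (4.07–4.81 MBq) 18F tracer in PBS (0.01 M, pH 7.4) was injected i.v. into the tail vein. Mice (n=3) were killed by CO2 at 1, 2 and 4 h p.i. Tumor, blood and organs were weighed and γ-counted, giving %ID/g. Groups were compared by unpaired Student's t-test.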

[3] = Foxn1 nude mice, A375M, 2 h p.i., i.v. 110-130 μCi, mean ± SD, n = 3
[4] = C57BL/6 mice, B16F10, 2 h p.i., i.v. 110-130 μCi, mean ± SD, n = 3

T1 sequence (Q01727 whole entry): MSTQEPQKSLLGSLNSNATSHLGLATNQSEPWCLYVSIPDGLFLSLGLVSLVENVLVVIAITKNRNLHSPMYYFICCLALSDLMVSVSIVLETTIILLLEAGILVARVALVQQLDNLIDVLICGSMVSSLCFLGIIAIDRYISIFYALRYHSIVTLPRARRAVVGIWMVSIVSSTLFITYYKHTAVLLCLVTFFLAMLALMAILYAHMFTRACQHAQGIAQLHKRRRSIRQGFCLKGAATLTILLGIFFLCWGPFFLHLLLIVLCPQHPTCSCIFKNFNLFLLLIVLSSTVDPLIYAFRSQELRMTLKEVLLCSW

**Q.** Which “receptor binding affinity” value (MC1R [1]) does the source give for `CC(=O)N[C@H](CCCCNC(=O)C(C)F)C(=O)N[C@@H](CS)C(=O)N[C@@H](CS)C(=O)N[C@@H](CCC(=O)O)C(=O)N[C@@H](Cc1c[nH]cn1)C(=O)N[C@H](Cc1ccccc1)C(=O)N[C@@H](CCCNC(=N)N)C(=O)N[C@@H](Cc1c[nH]c2ccccc12)C(=O)N[C@@H](CS)C(=O)N[C@@H](CCCNC(=N)N)C(=O)N1CCC[C@H]1C(=O)N[C@H](C(N)=O)C(C)C` (some centres unmarked) [^19F-FP-RMSH-1] here?
**A.** Its value is “within low nM range”.

**Q.** Which “MC1R binding affinity of unconjugated RMSH isomers” value (MC1R [2]) does the source give for “Ac-d,Lys-ReCCMSH(Arg^11) (sidechain bridge or staple) [RMSH-1]” here?
**A.** The value was “high MC1R binding affinity in nanomolar (nM) range”.

**Q.** For `CC(=O)N[C@H](CCCCNC(=O)C(C)F)C(=O)N[C@@H](CS)C(=O)N[C@@H](CS)C(=O)N[C@@H](CCC(=O)O)C(=O)N[C@@H](Cc1c[nH]cn1)C(=O)N[C@H](Cc1ccccc1)C(=O)N[C@@H](CCCNC(=N)N)C(=O)N[C@@H](Cc1c[nH]c2ccccc12)C(=O)N[C@@H](CS)C(=O)N[C@@H](CCCNC(=N)N)C(=O)N1CCC[C@H]1C(=O)N[C@H](C(N)=O)C(C)C` (some centres unmarked) [^19F-FP-RMSH-2], which “receptor binding affinity” value (MC1R [1]) is on record?
**A.** Its value is “within low nM range”.

**Q.** With `CC(=O)N[C@H](CCCCNC(=O)C(C)F)C(=O)N[C@@H](CS)C(=O)N[C@@H](CS)C(=O)N[C@@H](CCC(=O)O)C(=O)N[C@@H](Cc1c[nH]cn1)C(=O)N[C@H](Cc1ccccc1)C(=O)N[C@@H](CCCNC(=N)N)C(=O)N[C@@H](Cc1c[nH]c2ccccc12)C(=O)N[C@@H](CS)C(=O)N[C@@H](CCCNC(=N)N)C(=O)N1CCC[C@H]1C(=O)N[C@H](C(N)=O)C(C)C` (some centres unmarked) [^18F-FP-RMSH-1] as the compound, how does the “PET liver and kidney uptake” value (B16F10 tumors; B16F10, 1 and 2 h p.i.) read?
**A.** The value was “moderate to high uptake in liver and kidney”.

**Q.** What about the “PET tumor delineation / image quality” value (B16F10 tumors) of the same compound?
**A.** Its value is “Improved quality of PET images; also recorded: clearly delineated over the background at 1 and 2 h p.i”.

**Q.** And the “A375M tumor uptake compared with B16F10 tumors” value (A375M human melanoma; 2 h p.i., P < 0.01)?
**A.** Its value is “significantly lower than in B16F10 tumors”.

**Q.** And the Heart uptake (A375M human melanoma; [3])?
**A.** Its Heart uptake is 0.41 ± 0.19 %ID/g.

**Q.** What about the Intestine uptake (A375M human melanoma; [3]) of the same compound?
**A.** Its Intestine uptake is 0.40 ± 0.19 %ID/g.

**Q.** And the Liver uptake (A375M human melanoma; [3])?
**A.** Its Liver uptake is 0.69 ± 0.21 %ID/g.

**Q.** What about the Pancreas uptake (A375M human melanoma; [3]) of the same compound?
**A.** Its Pancreas uptake is 0.78 ± 0.49 %ID/g.

**Q.** What about the “PET tumor uptake and tumor-to-background ratio, A375M” value (A375M melanoma; 1 and 2 h, compared with B16F10 tumor bearing mice) of the same compound?
**A.** The value was “much lower tumor uptake and poor tumor-to-background ratio”.

**Q.** What about the “PET kidney activity accumulation, A375M” value (A375M melanoma; 1 and 2 h p.i.) of the same compound?
**A.** Its value is “high activity accumulation in kidneys”.

**Q.** And the “PET visibility of A375M tumor” value (A375M melanoma; 1 and 2 h p.i.)?
**A.** Its value is “barely discernable; also recorded: barely noticeable”.

**Q.** What about the “Muscle uptake” value (B16F10 murine melanoma; B16F10 model) of the same compound?
**A.** The value was “low uptake in muscle”.

**Q.** What about the “blood clearance” value (B16F10 murine melanoma; B16F10 model) of the same compound?
**A.** The value was “rapid blood clearance”.

**Q.** And the “lung and liver uptake compared with ^18F-FB-RMSH-1” value (B16F10 murine melanoma; B16F10 model)?
**A.** The value was “much lower uptake in lung and liver”.

**Q.** And the “tumor-to-blood and tumor-to-muscle ratios compared with ^18F-FB-RMSH-1” value (B16F10 murine melanoma; B16F10 model)?
**A.** The value was “Much higher tumor-to-blood and tumor-to-muscle ratios”.

**Q.** And the “kidney uptake compared with ^18F-FB-RMSH-1” value (B16F10 murine melanoma; B16F10 tumor bearing mice, P < 0.05)?
**A.** The value was “lower kidney uptake”.

**Q.** What about the “Tumor / Muscle uptake ratio” value (B16F10 murine melanoma; [4]) of the same compound?
**A.** The value was 9.36 ± 3.98.

**Q.** Which “MC1R binding affinity of unconjugated RMSH isomers” value (MC1R [2]) does the source give for “Ac-d,Lys-ReCCMSH(Arg^11) (sidechain bridge or staple) [RMSH-2]” here?
**A.** The value was “high MC1R binding affinity in nanomolar (nM) range”.

**Q.** Which results are given for `CC(=O)N[C@H](CCCCNC(=O)C(C)F)C(=O)N[C@@H](CS)C(=O)N[C@@H](CS)C(=O)N[C@@H](CCC(=O)O)C(=O)N[C@@H](Cc1c[nH]cn1)C(=O)N[C@H](Cc1ccccc1)C(=O)N[C@@H](CCCNC(=N)N)C(=O)N[C@@H](Cc1c[nH]c2ccccc12)C(=O)N[C@@H](CS)C(=O)N[C@@H](CCCNC(=N)N)C(=O)N1CCC[C@H]1C(=O)N[C@H](C(N)=O)C(C)C` (some centres unmarked) [^18F-FP-RMSH-2]?
**A.** PET tumor uptake compared with ^18F-FP-RMSH-1 (B16F10 tumors; B16F10, 1 and 2 h, ROI quantification, P < 0.01): much lower tumor uptake; PET liver and kidney uptake (B16F10 tumors; B16F10, 1 and 2 h p.i.): moderate to high uptake in liver and kidney; PET kidney uptake compared with ^18F-FP-RMSH-1 (B16F10 tumors; B16F10, 1 and 2 h p.i., ROI quantification, n = 3, P < 0.01): much higher uptake in kidney; PET tumor delineation / image quality (B16F10 tumors): much less prominent tumor uptake; liver and lung uptake compared with ^18F-FB-RMSH-2, A375M (A375M human melanoma; "in both models" (P < 0.05), A375M model): lower; liver and kidney uptake compared with ^18F-FP-RMSH-1, A375M (A375M human melanoma; A375M model, P < 0.05): higher uptake in liver and kidney; Blood uptake (A375M human melanoma; [3]): 0.20 ± 0.09 %ID/g; Bone uptake (A375M human melanoma; [3]): 0.25 ± 0.12 %ID/g; Brain uptake (A375M human melanoma; [3]): 0.04 ± 0.01 %ID/g; Heart uptake (A375M human melanoma; [3]): 0.18 ± 0.07 %ID/g; Intestine uptake (A375M human melanoma; [3]): 0.17 ± 0.00 %ID/g; Liver uptake (A375M human melanoma; [3]): 1.66 ± 0.08 %ID/g; Lung uptake (A375M human melanoma; [3]): 0.47 ± 0.21 %ID/g; Muscle uptake (A375M human melanoma; [3]): 0.10 ± 0.02 %ID/g; Pancreas uptake (A375M human melanoma; [3]): 0.09 ± 0.01 %ID/g; Spleen uptake (A375M human melanoma; [3]): 0.27 ± 0.03 %ID/g; Stomach uptake (A375M human melanoma; [3]): 0.52 ± 0.50 %ID/g; Tumor / Blood uptake ratio (A375M human melanoma; [3]): 2.90 ± 0.04; Tumor / Muscle uptake ratio (A375M human melanoma; [3]): 6.40 ± 2.66; liver and lung uptake compared with ^18F-FB-RMSH-2, B16F10 (B16F10 murine melanoma; "in both models" (P < 0.05), B16F10 model): lower; Blood uptake (B16F10 murine melanoma; [4]): 0.31 ± 0.11 %ID/g; Bone uptake (B16F10 murine melanoma; [4]): 0.52 ± 0.08 %ID/g; Brain uptake (B16F10 murine melanoma; [4]): 0.04 ± 0.01 %ID/g; Heart uptake (B16F10 murine melanoma; [4]): 0.21 ± 0.06 %ID/g; Intestine uptake (B16F10 murine melanoma; [4]): 0.91 ± 0.33 %ID/g; Lung uptake (B16F10 murine melanoma; [4]): 0.64 ± 0.15 %ID/g; Muscle uptake (B16F10 murine melanoma; [4]): 0.20 ± 0.05 %ID/g; Pancreas uptake (B16F10 murine melanoma; [4]): 0.10 ± 0.03 %ID/g; Spleen uptake (B16F10 murine melanoma; [4]): 0.53 ± 0.03 %ID/g; Stomach uptake (B16F10 murine melanoma; [4]): 0.42 ± 0.14 %ID/g; Tumor / Blood uptake ratio (B16F10 murine melanoma; [4]): 2.74 ± 0.80; Tumor / Muscle uptake ratio (B16F10 murine melanoma; [4]): 3.98 ± 1.09; liver uptake compared with ^18F-FP-RMSH-1 (B16F10 murine melanoma; biodistribution, 2 h): higher uptake in liver

From publication PMC3046310 (Bioconjugate chemistry, 2010)
